FLuc inhib CS = firefly luciferase enzyme inhibitors, primary screen, artefact control for luciferase-based inhibitor screens, biochemical, luminescence, ATPLite; 10 min; Luciferin 4-monooxygenase (Photinus pyralis), P08659; actives 1.5% (n = 200,000); AID 1006, 2008; inhibition, % at 10 µM;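 active = inhibition above about 50% when tested at 10 µM, limit read from the data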
PPC-1+TRAIL kill = compounds killing PPC-1 cancer cells with TRAIL present, primary screen, TRAIL potentiator project, ATPLite luminescence, uHTS; PPC-1 cells + TRAIL, ATPLite viability luminescence; cell killing (% activity), % at 4 µM or 5 µM; actives 0.41% (n = 220,000); AID 1443, 2008;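 active = cell killing above 50% in the first pass at 4 µM, then a duplicate retest at 5 µM averaging 50% or more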;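 note: plate controls were cells with TRAIL plus DMSO for no effect and medium-only wells lacking cells for full effect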
FLuc stim CS = FLuc activators, initial screening, artefact control for FLuc-dependent activation tests, biochemical, ATPlite luminescence; Luciferin 4-monooxygenase (Photinus pyralis), P08659; ATPlite luciferase biochemical, 10 min; 0 = ATP-free wells, 1 = DMSO control; activation factor at 10 µM; AID 1027, 2008; 200,000 tested, under 10 active;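 active = luciferase activation factor, scaled between plate controls, of at least 2 with compound at 10 µM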
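Assay system: Luciferase/luciferin detection reagent, cell-free biochemical luciferase assay / Also added: ATP substrate / Schedule: 10 min at ambient temperature / Measured by: luminescence measurement of luciferase light output / Benchmarks: low control with PBS replacing ATP, high control enzyme plus ATP without compound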
Wee1 stabilizer = Wee1 degradation inhibitors, primary screen, cell-based, HeLa, Wee1K328M-luciferase, luminescence; reporter increase, % at 5 µM; HeLa Luc-Wee1K328M stability; 100% = proteasome inhibitor MG132 effect; Wee1-like protein kinase (Homo sapiens), P30291; AID 1321, 2008; actives 1.2% (n = 220,000);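 active = activation above the mean of all tested compounds plus 3 SD, set per screening run, cut at about 8.8% in these data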;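 note: cells exposed to compound for 20 h before luminescence read; 0% = DMSO alone and 100% = MG132 at 30 µM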
C8 TRAIL sens = viability loss with TRAIL in NB7+C8 cells, primary screen, TRAIL sensitizer project, cell-based, ATPlite luminescence | inhibition (viability loss, TRAIL sensitization), % at 10 µM | actives 1% (n = 360,000);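 active = compounds causing at least 50% loss of cell viability in the single-dose screen, relative to plate controls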
PKD1 kinase inh = inhibitors of human PKD1 kinase, biochemical, fluorescence polarization. actives 0.056% (n = 200,000). Serine/threonine-protein kinase D1 (Homo sapiens), Q15139. PKD1 kinase fluorescence polarization assay. inhibition, % (no concentration beside the values); in the data active = inhibition above about 50%
Target sequence (Q15139 whole entry, looked up): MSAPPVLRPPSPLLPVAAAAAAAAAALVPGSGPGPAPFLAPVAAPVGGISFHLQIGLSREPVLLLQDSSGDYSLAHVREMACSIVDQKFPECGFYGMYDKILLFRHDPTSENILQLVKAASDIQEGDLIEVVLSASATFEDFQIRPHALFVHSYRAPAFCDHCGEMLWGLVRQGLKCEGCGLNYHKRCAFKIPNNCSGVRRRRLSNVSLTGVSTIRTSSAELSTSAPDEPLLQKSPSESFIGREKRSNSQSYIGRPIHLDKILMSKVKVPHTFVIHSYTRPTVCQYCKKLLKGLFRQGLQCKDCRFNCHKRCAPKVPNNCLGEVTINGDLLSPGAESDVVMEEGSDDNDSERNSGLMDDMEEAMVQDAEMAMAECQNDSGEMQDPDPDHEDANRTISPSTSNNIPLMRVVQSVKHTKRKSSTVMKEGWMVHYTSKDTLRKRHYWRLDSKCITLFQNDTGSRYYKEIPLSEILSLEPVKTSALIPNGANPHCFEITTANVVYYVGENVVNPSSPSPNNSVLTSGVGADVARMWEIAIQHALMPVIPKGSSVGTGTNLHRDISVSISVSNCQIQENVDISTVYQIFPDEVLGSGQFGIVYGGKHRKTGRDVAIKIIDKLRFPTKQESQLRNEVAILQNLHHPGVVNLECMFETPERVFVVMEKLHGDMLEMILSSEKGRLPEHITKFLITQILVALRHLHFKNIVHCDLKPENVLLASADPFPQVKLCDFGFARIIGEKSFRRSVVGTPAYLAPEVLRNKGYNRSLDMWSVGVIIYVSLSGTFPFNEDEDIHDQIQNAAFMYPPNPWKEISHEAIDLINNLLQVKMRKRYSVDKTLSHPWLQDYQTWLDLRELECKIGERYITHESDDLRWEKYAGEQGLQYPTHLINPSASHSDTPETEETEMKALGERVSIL
PPC1 cytotox = cytotoxicity in PPC-1 cells, confirmation, cytotoxicity control for TRAIL apoptosis potentiator project, cell-based, ATP content luminescence; AID 1447, 2008; PPC-1 viability, ATPlite luminescence, overnight; cytotoxicity, % at 5 µM; shares compounds with PPC-1+TRAIL kill; actives 50% (n = 1,200);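 active = reconfirmed compounds whose average cytotoxicity reaches 50% or more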;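 note: 0% = DMSO-treated cells and 100% = wells holding medium but no cells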
The depositor's hits bear a star; nt = no result given. Compounds with a hit are over-represented: about 2.2% of the library has one in this group of screens.

SMILES	FLuc inhib CS	PPC-1+TRAIL kill	FLuc stim CS	Wee1 stabilizer	C8 TRAIL sens	PKD1 kinase inh	PPC1 cytotox
Cc1ccc(S(=O)(=O)NCC(=O)NC2CCCCCC2)cc1	-6	8	1.1	-1	-32	3	-3
O=C(CN1C(=O)c2ccccc2S1(=O)=O)c1ccc2c(c1)OCCCO2	nt	86*	nt	-5	91*	nt	86*
O=C1N=C(N2CCOCC2)S/C1=C1\C(=O)N(Cc2ccccc2)c2ccccc21	21	25	0.8	0	-1	-16	nt
CC(=O)C1=C(C)NC(SCC(N)=O)=C(C#N)C1c1cccs1 (stereo not given)	-2	18	1	-3	-6	-4	11
[O-][n+]1c2ccccc2c2n1CCCN=C2c1ccc(Cl)cc1	nt	nt	nt	nt	-1	nt	nt
O=C(c1ccccc1)n1c(=S)nc2ccccn21	94*	72*	0.1	nt	84*	nt	74*
CCOC(=O)c1c(NC(=O)c2noc(C)c2[N+](=O)[O-])sc(C(C)=O)c1C	-6	5	1.1	-2	-2	10	-2
O=C(CCN1CCN(CCO)CC1)Nc1ccc(F)c(F)c1	-5	-1	1.1	2	-6	4	5
Cc1n[nH]c(=O)nc1N1CCN(c2ccccc2)CC1	-8	6	1.1	5	1	1	6
Cc1cccc(C(=O)Nc2cccc3cccnc23)c1	nt	nt	nt	nt	13	nt	nt
Clc1ccc(-n2nnc(-c3cccnc3Cl)n2)cc1Cl	16	21	0.8	0	17	1	nt
O=S1(=O)CCOC[C@H](Cc2ccccc2)N1Cc1ccccc1	nt	nt	nt	nt	-12	nt	nt
Cc1ccc(C#CC[N+]2(CC#Cc3ccc(C)cc3)CCCCC2)cc1	-8	15	1.1	-2	34	-2	20
COc1cc([N+](=O)[O-])cc(/C=N/N(CCC#N)C(C)=O)c1O	-6	22	1.1	2	-5	-6	nt
CC(C)(C)OC(=O)n1cc(/C=N/NC(=O)c2ccco2)c2ccccc21	nt	nt	nt	nt	-5	nt	nt
Fc1ccc(NC(=S)Nc2cccc3cnccc23)cc1	0	4	1	3	-2	2	-3
O=C(O)c1ccc(S(=O)(=O)N2CCC(NC(=O)C3CCCCC3)CC2)cc1	nt	nt	nt	nt	-30	nt	nt
C(=N\Nc1ccc2ccccc2n1)/c1ccc2c(c1)OCCO2	93*	71*	0.1	-4	81*	1	75*
O=C(Nc1ccc(S(=O)(=O)Nc2ccnn2-c2ccccc2)cc1)C(F)(F)F	nt	nt	nt	nt	-3	nt	nt
COc1ccc(C(=O)Nc2ccc(C)cn2)c(OC)c1	95*	88*	0.1	-4	91*	-15	88*
CCOc1ccc(C(=O)Nc2nnc(NC(=S)Nc3ccccc3)s2)cc1	23	13	0.8	2	55*	-4	8
COc1ccc(OCC(=O)N/N=C(\CCC(=O)O)c2cccs2)cc1	-1	14	1	-1	0	-10	10
COc1ccc(/C=C2/CCc3ccccc3C2=O)cc1OC	33	2	0.7	-2	15	-1	nt
O=c1cc(Cl)nc2ccccn12	nt	nt	nt	nt	-2	nt	nt
O=C(Nc1ccc2[nH]ccc2c1)c1ccccc1	nt	81*	nt	-1	84*	nt	73*
SMILES	FLuc inhib CS	PPC-1+TRAIL kill	FLuc stim CS	Wee1 stabilizer	C8 TRAIL sens	PKD1 kinase inh	PPC1 cytotox
COc1ccc(-c2csc(NC(=O)CSc3ncn[nH]3)n2)cc1OC	-4	9	1	2	-14	-5	nt
COc1ccc2c(c1)N(C)/C(=C/c1cccc[n+]1C)S2	nt	nt	nt	nt	17	nt	nt
CN1C(=O)/C(=C2\SC(N3CCCCCC3)=NC2=O)c2ccccc21	79*	59*	0.2	0	51*	8	49
COc1ccc(C2C(C(=O)N3CC(C)CC(C)C3)c3ccccc3C(=O)N2C)cc1 (stereo not given)	-12	0	1.1	-3	28	-8	nt
CCCN1C(=O)c2ccc(C(=O)Nc3nccs3)cc2C1=O	17	-6	0.8	-2	-4	-13	nt
C(=N\Nc1nc2ccccc2[nH]1)/c1ccc2ncccc2c1	nt	70*	nt	0	81*	nt	72*
COc1ccc(S(=O)(=O)N(C)CC(=O)N2CCCCCC2)cc1	nt	nt	nt	nt	-14	nt	nt
Cc1ccc(-c2nc(-c3ccccc3)no2)c(Cl)c1	95*	81*	0.1	-2	87*	-9	77*
CCOc1ccc(C(=O)CCCC(=O)c2ccc(OCC)cc2)cc1	nt	nt	nt	nt	2	nt	nt
Clc1ccc(OCc2nc3ccccc3[nH]2)cc1	70*	33	0.3	8	37	4	36
Cc1ccccc1NC(=O)c1nc[nH]c1C(=O)NCc1ccccc1	-6	10	1.1	7	3	-13	17
O=C(Nc1ccn(CCCNCc2cccc3ccccc23)c(=O)n1)OCc1ccccc1	nt	nt	nt	nt	7	nt	nt
CCOc1ccc(-c2ccc(SC)nn2)cc1	96*	91*	0	-3	92*	-1	91*
Nc1ncnc2c1ncn2[C@@H]1O[C@H](CNCc2ccc(-c3cc(C(F)(F)F)ccc3Cl)o2)[C@@H](O)[C@H]1O	nt	nt	nt	nt	13	nt	nt
COc1cc(C(=O)N/N=C(\c2ccccc2)c2ccccn2)cc(OC)c1OC	-6	26	1.1	3	31	10	29
CNC(=S)N/N=C(\C)c1ccc(N2CCOCC2)cc1	14	8	0.9	0	17	9	2
CCn1c(SC)nc2c(c1=O)SC(C)C2 (stereo not given)	-6	3	1.1	-3	-3	-5	4
CCOc1ccc(S(=O)(=O)N2CCC(C(=O)N3CCCC3)CC2)cc1C	nt	nt	nt	nt	-4	nt	nt
O=C(N/N=C/c1cc(O)ccc1[N+](=O)[O-])c1ccc2c(c1)OCCO2	nt	80*	nt	-3	89*	nt	83*
CN(C(=O)c1ccc2c(c1)OCO2)C1(C(=O)NC2CCCC2)CCCCC1	-5	6	1.1	-2	-6	-1	2
Cc1ccc(/C=C(\C#N)c2nc3ccccc3[nH]2)s1	47	51*	0.5	5	61*	0	57*
Clc1ccc(-n2ncc3c(N4CCCCCC4)ncnc32)cc1	83*	63*	0.2	-4	84*	-8	68*

Screening data from PubChem BioAssay.
